Among the data in ChEMBL document CHEMBL1221375, “Structure-activity relationship study of glaziovianin A against cell cycle progression and spindle formation of HeLa S3 cells” (Bioorg Med Chem Lett, 2010) are IC50, Ratio and Activity values, retold here.

Active and inactive are the calls of the source. No cut-off for these calls is given here.

Assay [1] in a line: Cytotoxicity against human HeLaS3 cells after 48 hrs by […] assay. It is filed as functional, cell-based. The settings on record: HeLa S3, 48 h. A digest of the protocol:
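HeLa S₃ cells seeded at 3 × 10³ cells/well and incubated overnight, then exposed to a range of compound concentrations for 48 h. WST-8 reagent added for 2 h and absorbance read at 450 nm. Viability (% control) = (sample absorbance − blank) / (0 µM well absorbance) × 100.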

The nature of assay [2]: Cytotoxicity against human HeLaS3 cells after 48 hrs by […] assay relative to glaziovianin A. It is filed as functional, HeLa S3.
Assay [3] can be described thus: Cell cycle arrest in human HeLaS3 cells assessed as accumulation at M phase at 1 uM after 18 hrs by flow cytometry. It is filed as functional, cell-based. To be noted: HeLa S3. A digest of the protocol:
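HeLa S3 cells exposed 18 h to 1 μM compound, DMSO as vehicle control. Cells then fixed in cold (−20 °C) 70% EtOH (v/v), stained with propidium iodide. DNA content distribution obtained from total fluorescence intensities by quantitative flow cytometry.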
For orientation: Flow cytometry measures light scatter and fluorescence of single cells or particles in a stream.

Assay [4] is described as follows: Cell cycle arrest in human HeLaS3 cells assessed as abnormal spindle structures with unaligned chromosomes at 1 uM after 18 hrs. Type of assay: functional, cell-based. The settings on record: HeLa S3. A digest of the protocol: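 HeLa S₃ cells given 1 µM compound or DMSO for 18 h. Microtubules immunostained with anti-α-tubulin antibody (DM1A) and chromosomes stained with Hoechst 33258. Spindle structures and chromosome alignment assessed by fluorescence microscopy.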

For the molecule `COc1cc2c(=O)c(-c3cc(OC)c4c(c3OC)OCO4)coc2cc1OCc1ccccc1`, in assay [1], the IC50 was found to be 0.75 µM. In addition, the Ratio in assay [2] is reported as 0.79. On to `COc1cc2occ(-c3cc(OC)c4c(c3OC)OCO4)c(=O)c2cc1OC` [GLAZIOVIANIN A], for which, in assay [1], the IC50 worked out at 0.59 µM. Besides, the result in assay [3] was Active. For the molecule `COc1cc2c(=O)c(-c3cc(OC)c4c(c3OC)OCO4)coc2cc1O`, in assay [1], the IC50 was greater than 100 µM. Turning to `COc1cc2occ(-c3ccc4c(c3)OCO4)c(=O)c2cc1OC`, the IC50 in assay [1] was determined as 56.2 µM. Moreover, the Ratio in assay [2] worked out at 0.01. `C=CCOc1cc2occ(-c3cc(OC)c4c(c3OC)OCO4)c(=O)c2cc1OC`: in assay [1], 0.19 µM corresponded to half-maximal inhibition (IC50). Besides, the Ratio in assay [2] is 3.1. For the same molecule, the result in assay [3] and in assay [4] was Active. Molecule `C#CCOc1cc2occ(-c3cc(OC)c4c(c3OC)OCO4)c(=O)c2cc1OC` had an IC50 in assay [1] of 0.74 µM. Further, in assay [2], the Ratio came to 0.8. In assay [1], `COc1cc2occ(-c3cc(OC)c(OC)c(OC)c3OC)c(=O)c2cc1OC` returned a concentration for half-maximal inhibition (IC50) of 22 µM. In assay [2], the Ratio is reported as 0.027.

`COc1cc(-c2coc3cc(OC)c(OC)c(OC)c3c2=O)c(OC)c2c1OCO2` showed an IC50 in assay [1] greater than 100 µM. In turn, `COc1cc2c(=O)c(-c3cc(OC)c4c(c3OC)OCO4)coc2cc1OC1CCCCO1` (stereo not drawn) had a half-maximal inhibitory concentration (IC50) in assay [1] greater than 100 µM. In turn, `COc1cc2occ(-c3cc(OC)c4c(c3OC)OC(C)(C)O4)c(=O)c2cc1OC` yielded a half-inhibitory concentration (IC50) in assay [1] greater than 100 µM.

One may read the IC50 as the point on the concentration scale where inhibition reaches its midpoint.
